Experimental data as given in the RNAGym collection of RNA variant scans (doi:10.1038/nmeth.2970).

B1: NELF-E aptamer (parent)
chain: CCCAACGACUGCCGAGCGAGAUUACGCUUGAGCGCCCCACUGAGGAUGCCCACGGGCGAUUGGGGCACGG

Variants of: B1
Test: HiTS-RAP
Conditions: with NELF-E (Drosophila)
In short: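 Aptamer DNA templates bearing a T7 promoter and a ter site were sequenced on an Illumina GAIIx flowcell. T7 RNA polymerase then transcribed them in situ, and GST-Tus halted transcription over 30 minutes at 37°C. After a 30-minute room-temperature equilibration with NELF-E-mOrange at 0.064 to 1000 nM in HEPES binding buffer, clusters were imaged, using only the first binding curve. Intensities normalised to sequencing intensity were averaged per sequence and fitted with weighted Hill fits to give Kd, retaining only fits whose variance stayed under 1,000,000.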

Point of comparison: CCCACCGACUGCCGAGCGAGAUUACGCUGGAGCGCCCCACUGAGGAUGCCCACGGGCGAUUGGGGCACGG [A5C U29G], Kd 7.04 nM. Against it:
- CCCAACGACUCGCGAGCGAGAUUACGCUUGAGCGCCCCACUGAGGAUGCCCACGGGCGAUUGGGGCACGG [G11C C12G] — within 1.5-fold, 5.71 nM
- CCCAACGACUGGCGUGCGAGAUUACGCUUGAGCGCCCCACUGAGGAUGCCCACGGGCGAUUGGGGCACGG [C12G A15U] — within 1.5-fold, 6.36 nM
- CCCAAGGACUGCCGAGCGAGAUUACGCUUGAGCGCCCCACUGAGGAUGGCCACGGGCGAUUGGGGCACGG [C6G C49G] — within 1.5-fold, 8.75 nM
- CCCAAGGACUGCCGAGCGAGAUUUCGCUUGAGCGCCCCACUGAGGAUGCCCACGGGCGAUUGGGGCACGG [C6G A24U] — within 1.5-fold, 8.62 nM
- CCCAACGACUGCCGAGCGAGAUUGCGCUUGAGCGCUCCACUGAGGAUGCCCACGGGCGAUUGGGGCACGG [A24G C36U] — within 1.5-fold, 6.95 nM
- CCCAACGACUGCGGAGCGAGAUUACGCUUGAGCGCCCCACUGAGGAUGCCCACGGGCGAUUGGGGCGCGG [C13G A67G] — within 1.5-fold, 5.62 nM
- CCCAACGUCUGCCGAGCGAGAUUACGCUUGAGCGCCCCACGGAGGAUGCCCACGGGCGAUUGGGGCACGG [A8U U41G] — within 1.5-fold, 6.19 nM
- CCCAACGACUGCCGAGCGAGAUUACGCUUGUGCGCCCCUCUGAGGAUGCCCACGGGCGAUUGGGGCACGG [A31U A39U] — 5.4-fold higher, 38.1 nM
- CCCAACGACUGCCGAGCGAGAGUACGCUUGAGCGCCCCAGUGAGGAUGCCCACGGGCGAUUGGGGCACGG [U22G C40G] — within 1.5-fold, 6.42 nM
- CCCAUCGACUGCCGAGCGAGAUUACGCUUGAGCGCCCCACUGAGGAUGCCCACGGGCGAUUGGGACACGG [A5U G65A] — within 1.5-fold, 6.8 nM
- CCCAACGACUGCUGAGCGAGAUUACGCUUGAGCGCCCCACUGAGGAUGCCCACGAGCGAUUGGGGCACGG [C13U G55A] — within 1.5-fold, 5.87 nM
- CCCGACGACUGCCGAGCGAGAUUACGAUUGAGCGCCCCACUGAGGAUGCCCACGGGCGAUUGGGGCACGG [A4G C27A] — within 1.5-fold, 5.54 nM
- CCCAACGACUGCCAAGCAAGAUUACGCUUGAGCGCCCCACUGAGGAUGCCCACGGGCGAUUGGGGCACGG [G14A G18A] — within 1.5-fold, 5.3 nM
- CCCAACGACUGGCGAGCGAGAUUACGCUUGAGCGCCCCACGGAGGAUGCCCACGGGCGAUUGGGGCACGG [C12G U41G] — within 1.5-fold, 5.67 nM
- CCCGACGACUGCCGAGCGAGAUUACGCUUGAGCGACCCACUGAGGAUGCCCACGGGCGAUUGGGGCACGG [A4G C35A] — within 1.5-fold, 9.55 nM
- GCCAACGACUGCCGAGCGAGAUUACGCUUGAGCGCCCCACUGAGGAUGCCCACGGGCGAUUGGGGCACGG [C1G] — within 1.5-fold, 4.93 nM
- CCCAACGACUUCCGAGCGAGAUUACUCUUGAGCGCCCCACUGAGGAUGCCCACGGGCGAUUGGGGCACGG [G11U G26U] — within 1.5-fold, 6.79 nM
- CCCAAGGACUGCCGAGCGAGAUUACGCUUGAGCGCCCCACUGAGGAUGCCCACGGGUGAUUGGGGCACGG [C6G C57U] — within 1.5-fold, 6.1 nM
- CCCAGCGACUGCCGAGCGAGAUUACGCUUGAGCGCCCCACUGAGGAUGCCCACGGGCGUUUGGGGCACGG [A5G A59U] — 16-fold higher, 113 nM
- CCCAACGCCUGCCGAGCGAGAUUACGCUGGAGCGCCCCACUGAGGAUGCCCACGGGCGAUUGGGGCACGG [A8C U29G] — within 1.5-fold, 8.24 nM
- CCCAAAGACUGCCGAGCGAGAUUACGCUUGAGCGCCCCACUGAGGAUGCCCACGGGCGAUUGGGGCACGG [C6A] — within 1.5-fold, 6.13 nM
- CCCAACGACUGCCGAGCGAGAUUACUGUUGAGCGCCCCACUGAGGAUGCCCACGGGCGAUUGGGGCACGG [G26U C27G] — within 1.5-fold, 4.95 nM
- CCCAACUACUGCCGAGCGAGAUUACGCUUGAGCGCCCCACUGAGGAUGCCCACGGGCGGUUGGGGCACGG [G7U A59G] — 9.6-fold higher, 67.6 nM
- CCCAUCGAGUGCCGAGCGAGAUUACGCUUGAGCGCCCCACUGAGGAUGCCCACGGGCGAUUGGGGCACGG [A5U C9G] — within 1.5-fold, 6.45 nM
- CCCAACGACUGCCGAGCGAGAUUACGCUUGAGCGCCCCACUGAGGAAGCCCACGGGCGAUUGGGGCGCGG [U47A A67G] — 1.7-fold higher, 12 nM
- CCCAAGGACUGCCGAGCGAGAUUACGCUUGAGCGCCCCACUGAGGAUGCCCACGGGCGUUUGGGGCACGG [C6G A59U] — 3.7-fold higher, 25.7 nM
- CCCGACGACUGCCGAGCGAGAUUACGCUUGAGCGCCCCACUGAGGAUGCCCACGGGUGAUUGGGGCACGG [A4G C57U] — within 1.5-fold, 5.88 nM
- CCCAACGACGGCCGAGCGAGACUACGCUUGAGCGCCCCACUGAGGAUGCCCACGGGCGAUUGGGGCACGG [U10G U22C] — within 1.5-fold, 4.95 nM
- CCCUACGACUGCCGAGCGAGAUUACGCUUGAGCGCCACACUGAGGAUGCCCACGGGCGAUUGGGGCACGG [A4U C37A] — 1.8-fold higher, 13 nM
- CCCAACGACUGCCGAGCGAGAUUACGCUUGAGCGCCCCACUGAGGAUGCCCACGGGCUAUUGGGGCACGG [G58U] — within 1.5-fold, 9.77 nM
- CCCAACGACGGCCGAGCGAGAUUACGCUUGACCGCCCCACUGAGGAUGCCCACGGGCGAUUGGGGCACGG [U10G G32C] — 1.6-fold lower, 4.38 nM
- CCCAACGACUGCGGAGCGAGAUUACGCUUGAGCGCCCUACUGAGGAUGCCCACGGGCGAUUGGGGCACGG [C13G C38U] — within 1.5-fold, 6.55 nM
- CCCAACGACUGCCGAGGGAGGUUACGCUUGAGCGCCCCACUGAGGAUGCCCACGGGCGAUUGGGGCACGG [C17G A21G] — within 1.5-fold, 6.68 nM
- CCCAACGACUGCAGAGCGAGAUUACGCUUGAGCGCCCCACUGAGGAUGCCCACGGGCGAUUGGGGCACGG [C13A] — within 1.5-fold, 5.28 nM
- CCCAACGACGGCCGAGCGAGAUUACGCUUGAGCGCCCCACUGAGGAUGCCCACGGGCGAUUGGGUCACGG [U10G G65U] — within 1.5-fold, 6.08 nM
- CCCCGCGACUGCCGAGCGAGAUUACGCUUGAGCGCCCCACUGAGGAUGCCCACGGGCGAUUGGGGCACGG [A4C A5G] — within 1.5-fold, 6.09 nM
- CCCAACGACUGCCGAGCGUGUUUACGCUUGAGCGCCCCACUGAGGAUGCCCACGGGCGAUUGGGGCACGG [A19U A21U] — within 1.5-fold, 6.8 nM
- CCCAACGACUGCCGAACGAGAGUACGCUUGAGCGCCCCACUGAGGAUGCCCACGGGCGAUUGGGGCACGG [G16A U22G] — within 1.5-fold, 6.17 nM
